Source: ChEMBL document CHEMBL1133124, “N(2)-Aroylanthranilamide inhibitors of human factor Xa” (J Med Chem, 2000)

Molecular target: Coagulation factor X (Homo sapiens) (UniProt P00742)
Assay: Binding affinity for coagulation factor X as apparent association constant (Kass) derived from protease inhibition kinetics.
Outline: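 Human fXa, 3.2 nM final, in tris/NaCl buffer pH 7.4 with HSA; inhibitor added in MeOH, then chromogenic substrate (0.3 mM stock in water) to start hydrolysis; rates read at 405 nm. Four to eight inhibitor concentrations, n = 3 each.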

Chain of Coagulation factor X (Homo sapiens) (P00742 41-179 limits assumed): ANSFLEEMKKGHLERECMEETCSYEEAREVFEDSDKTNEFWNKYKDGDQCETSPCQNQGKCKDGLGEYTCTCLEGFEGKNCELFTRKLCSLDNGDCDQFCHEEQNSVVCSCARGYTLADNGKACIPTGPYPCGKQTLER
Chain of Coagulation factor X (Homo sapiens) (P00742 235-488 limits assumed): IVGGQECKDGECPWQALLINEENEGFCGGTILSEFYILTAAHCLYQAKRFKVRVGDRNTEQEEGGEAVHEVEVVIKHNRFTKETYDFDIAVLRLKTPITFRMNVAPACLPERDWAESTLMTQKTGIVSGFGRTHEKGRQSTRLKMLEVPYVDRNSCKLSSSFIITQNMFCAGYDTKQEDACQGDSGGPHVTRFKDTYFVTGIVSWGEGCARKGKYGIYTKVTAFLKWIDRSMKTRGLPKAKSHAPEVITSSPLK

In the case of `COc1ccc(NC(=O)c2ccccc2NC(=O)c2ccc(OC)cc2)cc1`, the K ass is reported as 1.2e+06 l M-1.

`CCOc1ccc(C(=O)Nc2ccccc2C(=O)Nc2ccc(OC)cc2)cc1` was tested, and the K ass was 1e+06 l M-1.

For `COc1ccc(NC(=O)c2ccccc2NC(=O)c2ccc(C(F)(F)F)cc2)cc1`, the K ass was 90000 l M-1.

For `COc1ccc(NC(=O)c2ccccc2NC(=O)c2cccc(N(C)C)c2)cc1`, the K ass was 90000 l M-1.

With `CC(C)(C)c1ccc(C(=O)Nc2ccccc2C(=O)Nc2ccc(OC(F)(F)F)cc2)cc1` the K ass was < 1000 l M-1.

In the case of `COc1ccc(NC(=O)c2ccc(NC(=O)CCC(=O)O)cc2NC(=O)c2ccc(N(C)C)cc2)cc1`, the K ass is reported as 9.6e+06 l M-1.

With `COc1ccc(NC(=O)c2ccccc2NC(=O)c2ccc(Cl)c(Cl)c2)cc1` the K ass was 10000 l M-1.

For `COc1ccc(OCc2ccccc2NC(=O)c2ccc(OC)cc2)cc1`, the K ass was 30000 l M-1.

In the case of `Cc1ccc(NC(=O)c2ccccc2NC(=O)c2ccc(C(C)(C)C)cc2)cc1`, the K ass is reported as 3.4e+06 l M-1.

With `COc1ccc(/C=C/c2ccccc2NC(=O)c2ccc(OC)cc2)cc1` the K ass was 30000 l M-1.

With `COc1ccc(NC(=O)c2cc(NS(C)(=O)=O)ccc2NC(=O)c2ccc(C(C)(C)C)cc2)cc1` the K ass was 1.35e+07 l M-1.

With `COc1ccc(NC(=O)c2cc([N+](=O)[O-])ccc2NC(=O)c2ccc(C(C)(C)C)cc2)cc1` the K ass was 2.1e+06 l M-1.

In the case of `COc1ccc(NC(=O)c2ccccc2NC(=O)c2ccc(C(C)O)cc2)cc1` (centres undefined), the K ass is reported as 400000 l M-1.

In the case of `COc1ccc(NC(=O)c2ccccc2NC(=O)c2ccc(C(C)(C)C)cc2)cc1`, the K ass is reported as 4.7e+06 l M-1.

For `COc1ccc(NC(=O)c2ccccc2NC(=O)c2ccc(N(C)C)cc2)cc1`, the K ass was 2.01e+07 l M-1.

In the case of `COc1ccc(C(=O)Nc2ccccc2NC(=O)c2ccc(OC)cc2)cc1`, the K ass is reported as 1.3e+06 l M-1.

`CC(C)(C)c1ccc(C(=O)Nc2ccccc2C(=O)Nc2ccc(Cl)cc2)cc1` was tested, and the K ass was 490000 l M-1.

`COc1ccc(NC(=O)c2ccc(N)cc2NC(=O)c2ccc(C(C)(C)C)cc2)cc1` was tested, and the K ass was 6.3e+06 l M-1.

In the case of `COc1ccc(NC(=O)c2ccccc2C(=O)Nc2ccc(OC)cc2)cc1`, the K ass is reported as 70000 l M-1.

`COc1ccc(CCc2ccccc2NC(=O)c2ccc(OC)cc2)cc1` was tested, and the K ass was < 1000 l M-1.

`COc1ccc(NC(=O)c2ccccc2NC(=O)c2ccc(C(C)(C)O)cc2)cc1` was tested, and the K ass was 480000 l M-1.

With `COc1ccc(NC(=O)c2cc(NC(=O)CCC(=O)O)ccc2NC(=O)c2ccc(N(C)C)cc2)cc1` the K ass was 400000 l M-1.

With `COc1ccc(NC(=O)c2ccccc2NC(=O)c2cccc(C)c2)cc1` the K ass was 30000 l M-1.

In the case of `COc1ccc(NC(=O)c2ccccc2NC(=O)c2ccc(C(C)C)cc2)cc1`, the K ass is reported as 7e+06 l M-1.

For `COc1ccc(NC(=O)c2ccc(NS(=O)(=O)c3ccccc3)cc2NC(=O)c2ccc(C(C)(C)C)cc2)cc1`, the K ass was 620000 l M-1.

For `COc1ccc(NC(=O)c2ccccc2NC(=O)c2ccc(C(C)=O)cc2)cc1`, the K ass was 450000 l M-1.

With `COc1ccc(NC(=O)c2ccc(NS(C)(=O)=O)cc2NC(=O)c2ccc(C(C)(C)C)cc2)cc1` the K ass was 3.9e+06 l M-1.

For `COc1ccc(NC(=O)c2ccc(NS(C)(=O)=O)cc2NC(=O)c2ccc(N(C)C)cc2)cc1`, the K ass was 8e+06 l M-1.

For `COc1ccc(NC(=O)c2ccc(NC(C)=O)cc2NC(=O)c2ccc(C(C)(C)C)cc2)cc1`, the K ass was 2.2e+06 l M-1.

With `COc1ccc(NC(=O)c2ccccc2NC(=O)c2cccc(Cl)c2)cc1` the K ass was 30000 l M-1.

In the case of `COc1ccc(NC(=O)c2cc(NC(=O)CCC(=O)O)ccc2NC(=O)c2ccc(C(C)(C)C)cc2)cc1`, the K ass is reported as 150000 l M-1.

With `COc1ccc(NC(=O)c2cc(N)ccc2NC(=O)c2ccc(N(C)C)cc2)cc1` the K ass was 7e+06 l M-1.

With `COc1ccc(NC(=O)c2ccccc2NC(=O)c2ccc(C(N)=O)cc2)cc1` the K ass was 1.12e+06 l M-1.

For `COc1ccc(C(=O)Nc2ccccc2C(=O)Nc2ccc(C(C)(C)C)cc2)cc1`, the K ass was 30000 l M-1.

In the case of `CCc1ccc(NC(=O)c2ccccc2NC(=O)c2ccc(C(C)(C)C)cc2)cc1`, the K ass is reported as 1000 l M-1.

For `COc1ccc(NC(=O)c2cc(NS(C)(=O)=O)ccc2NC(=O)c2ccc(N(C)C)cc2)cc1`, the K ass was 5.79e+07 l M-1.

With `COc1ccc(NC(=O)c2ccc(NC(=O)CCC(=O)O)cc2NC(=O)c2ccc(C(C)(C)C)cc2)cc1` the K ass was 9.6e+06 l M-1.

`COc1ccc(NC(=O)c2cc(N)ccc2NC(=O)c2ccc(C(C)(C)C)cc2)cc1` was tested, and the K ass was 2.5e+06 l M-1.

For `COc1ccc(NC(=O)c2ccc(N)cc2NC(=O)c2ccc(N(C)C)cc2)cc1`, the K ass was 2.27e+07 l M-1.

With `COc1ccc(C(=O)Nc2ccccc2NC(=O)c2ccc(N(C)C)cc2)cc1` the K ass was 1.87e+07 l M-1.

With `CC(C)(C)c1ccc(C(=O)Nc2ccccc2C(=O)Nc2ccc(C(F)(F)F)cc2)cc1` the K ass was 1000 l M-1.

`COc1ccc(NC(=O)c2cc(NC(C)=O)ccc2NC(=O)c2ccc(C(C)(C)C)cc2)cc1` was tested, and the K ass was 40000 l M-1.

With `COc1ccc(NC(=O)c2ccccc2NC(=O)c2ccc(Cl)cc2)cc1` the K ass was 270000 l M-1.

`CC(C)(C)c1ccc(C(=O)Nc2ccccc2C(=O)Nc2ccccc2)cc1` was tested, and the K ass was 460000 l M-1.

In the case of `COc1ccc(NC(=O)c2ccccc2NC(=O)c2ccc(C)cc2)cc1`, the K ass is reported as 1.8e+06 l M-1.

`COc1ccc(NC(=O)c2ccc([N+](=O)[O-])cc2NC(=O)c2ccc(C(C)(C)C)cc2)cc1` was tested, and the K ass was 80000 l M-1.

`CC(C)(C)c1ccc(C(=O)Nc2ccccc2C(=O)Nc2ccc(F)cc2)cc1` was tested, and the K ass was 110000 l M-1.

For `COc1ccc(NC(=O)c2cc(NS(=O)(=O)c3ccccc3)ccc2NC(=O)c2ccc(C(C)(C)C)cc2)cc1`, the K ass was 4.9e+06 l M-1.

`CC(C)(C)c1ccc(C(=O)Nc2ccccc2C(=O)Nc2ccc(Br)cc2)cc1` was tested, and the K ass was 220000 l M-1.
